Tested on: HEK-293T
Assay: Multiplex assay against HEK293T
Format: toxicity, cell-based
Details: human
Summary of the method: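 On a CQ1 microscope at 37°C and 5% CO2, live cells were imaged after compound addition. They had been stained at seeding with Hoechst33342, BioTracker Green Microtubule Cytoskeleton Dye, MitoTracker Red and Annexin V Alexa Fluor 680. CellPathfinder machine-learning gating assigned cells to Hoechst high-intensity objects or normal cells, normal cells to healthy, pyknosed or fragmented nuclei, and pyknosed cells to mitotic or apoptotic. Tubulin, mitochondrial-mass and membrane-permeability phenotypes are per cents of healthy-nucleus cells.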

[1] = 12 h, 1 µM, compound concentration 1 uM, replicate 1
[2] = 12 h, 1 µM, compound concentration 1 uM, replicate 2
[3] = 12 h, 10 µM, compound concentration 10 uM, replicate 1
[4] = 12 h, 10 µM, compound concentration 10 uM, replicate 2
[5] = 24 h, 1 µM, compound concentration 1 uM, replicate 1
[6] = 24 h, 1 µM, compound concentration 1 uM, replicate 2
[7] = 24 h, 10 µM, compound concentration 10 uM, replicate 1
[8] = 24 h, 10 µM, compound concentration 10 uM, replicate 2
[9] = 48 h, 1 µM, compound concentration 1 uM, replicate 1
[10] = 48 h, 1 µM, compound concentration 1 uM, replicate 2
[11] = 48 h, 10 µM, compound concentration 10 uM, replicate 1
[12] = 48 h, 10 µM, compound concentration 10 uM, replicate 2

## N#Cc1cc(F)cc(-c2nc(-c3ccc(F)cn3)no2)c1
[1]
  Population Apoptotic (%): 38%
  Population Fragmented Nuclei (%): 10%
  Population Healthy Nuclei (%): 76%
  Population Hoechst High Intensity Objects (%): 5%
  Population Membrane Permeable-Phenotype (%): 0%
  Population Mitochondria Different-Phenotype (%): 41%
  Population Mitotic Cells (%): 61%
  Population Normal (%): 95%
  Population Pyknosed Nuclei (%): 12%
  Population Tubulin-Different-Phenotype (%): 25%
  Total Cell Count: 280
[2]
  Population Apoptotic (%): 64%
  Population Fragmented Nuclei (%): 6%
  Population Healthy Nuclei (%): 77%
  Population Hoechst High Intensity Objects (%): 8%
  Population Mitochondria Different-Phenotype (%): 55%
  Population Mitotic Cells (%): 36%
  Population Normal (%): 91%
  Population Pyknosed Nuclei (%): 15%
  Population Tubulin-Different-Phenotype (%): 22%
  Total Cell Count: 342
[3]
  Population Apoptotic (%): 45%
  Population Fragmented Nuclei (%): 10%
  Population Healthy Nuclei (%): 73%
  Population Hoechst High Intensity Objects (%): 4%
  Population Membrane Permeable-Phenotype (%): 0%
  Population Mitochondria Different-Phenotype (%): 51%
  Population Mitotic Cells (%): 55%
  Population Normal (%): 95%
  Population Pyknosed Nuclei (%): 16%
  Population Tubulin-Different-Phenotype (%): 29%
  Total Cell Count: 383
[4]
  Population Fragmented Nuclei (%): 8%
  Population Healthy Nuclei (%): 77%
  Population Hoechst High Intensity Objects (%): 10%
  Population Mitochondria Different-Phenotype (%): 61%
  Population Mitotic Cells (%): 54%
  Population Normal (%): 89%
  Population Pyknosed Nuclei (%): 13%
  Population Tubulin-Different-Phenotype (%): 22%
  Total Cell Count: 269
[5]
  Population Apoptotic (%): 43%
  Population Fragmented Nuclei (%): 9%
  Population Healthy Nuclei (%): 77%
  Population Hoechst High Intensity Objects (%): 6%
  Population Membrane Permeable-Phenotype (%): 0%
  Population Mitochondria Different-Phenotype (%): 19%
  Population Mitotic Cells (%): 56%
  Population Normal (%): 93%
  Population Pyknosed Nuclei (%): 12%
  Population Tubulin-Different-Phenotype (%): 12%
  Total Cell Count: 353
[6]
  Population Apoptotic (%): 48%
  Population Fragmented Nuclei (%): 7%
  Population Healthy Nuclei (%): 82%
  Population Hoechst High Intensity Objects (%): 7%
  Population Mitochondria Different-Phenotype (%): 36%
  Population Mitotic Cells (%): 51%
  Population Normal (%): 92%
  Population Pyknosed Nuclei (%): 9%
  Population Tubulin-Different-Phenotype (%): 15%
  Total Cell Count: 463
[7]
  Population Apoptotic (%): 41%
  Population Fragmented Nuclei (%): 10%
  Population Healthy Nuclei (%): 74%
  Population Hoechst High Intensity Objects (%): 4%
  Population Membrane Permeable-Phenotype (%): 0%
  Population Mitochondria Different-Phenotype (%): 34%
  Population Mitotic Cells (%): 58%
  Population Normal (%): 95%
  Population Pyknosed Nuclei (%): 14%
  Population Tubulin-Different-Phenotype (%): 18%
  Total Cell Count: 479
[8]
  Population Apoptotic (%): 39%
  Population Healthy Nuclei (%): 79%
  Population Hoechst High Intensity Objects (%): 8%
  Population Mitochondria Different-Phenotype (%): 40%
  Population Mitotic Cells (%): 60%
  Population Normal (%): 91%
  Population Pyknosed Nuclei (%): 9%
  Population Tubulin-Different-Phenotype (%): 12%
  Total Cell Count: 363
[9]
  Population Apoptotic (%): 35%
  Population Fragmented Nuclei (%): 15%
  Population Healthy Nuclei (%): 77%
  Population Hoechst High Intensity Objects (%): 1%
  Population Membrane Permeable-Phenotype (%): 1%
  Population Mitochondria Different-Phenotype (%): 16%
  Population Mitotic Cells (%): 64%
  Population Normal (%): 98%
  Population Pyknosed Nuclei (%): 6%
  Population Tubulin-Different-Phenotype (%): 11%
  Total Cell Count: 585
[10]
  Population Apoptotic (%): 27%
  Population Fragmented Nuclei (%): 11%
  Population Healthy Nuclei (%): 81%
  Population Hoechst High Intensity Objects (%): 0%
  Population Mitochondria Different-Phenotype (%): 18%
  Population Mitotic Cells (%): 72%
  Population Normal (%): 99%
  Population Tubulin-Different-Phenotype (%): 10%
  Total Cell Count: 715
[11]
  Population Apoptotic (%): 39%
  Population Fragmented Nuclei (%): 16%
  Population Healthy Nuclei (%): 75%
  Population Hoechst High Intensity Objects (%): 1%
  Population Membrane Permeable-Phenotype (%): 1%
  Population Mitochondria Different-Phenotype (%): 18%
  Population Mitotic Cells (%): 60%
  Population Normal (%): 98%
  Population Pyknosed Nuclei (%): 8%
  Population Tubulin-Different-Phenotype (%): 9%
  Total Cell Count: 643
[12]
  Population Apoptotic (%): 48%
  Population Healthy Nuclei (%): 77%
  Population Hoechst High Intensity Objects (%): 4%
  Population Mitochondria Different-Phenotype (%): 22%
  Population Mitotic Cells (%): 51%
  Population Normal (%): 95%
  Population Pyknosed Nuclei (%): 5%
  Population Tubulin-Different-Phenotype (%): 11%
  Total Cell Count: 501

— ChEMBL document CHEMBL5058577, “EUbOPEN Chemogenomics Library 2 (Multiplex)” (2022)
